Like-named read-outs stand apart in the source and are kept apart here.
Tests used:
[1] = target: T1, human DNA polymerase λ (pol λ) (Homo sapiens, UniProt Q9UGP5); experiment: Steady-state primer extension assay, pol λ; assay type: biochemical
T1 sequence (Q9UGP5 1-575): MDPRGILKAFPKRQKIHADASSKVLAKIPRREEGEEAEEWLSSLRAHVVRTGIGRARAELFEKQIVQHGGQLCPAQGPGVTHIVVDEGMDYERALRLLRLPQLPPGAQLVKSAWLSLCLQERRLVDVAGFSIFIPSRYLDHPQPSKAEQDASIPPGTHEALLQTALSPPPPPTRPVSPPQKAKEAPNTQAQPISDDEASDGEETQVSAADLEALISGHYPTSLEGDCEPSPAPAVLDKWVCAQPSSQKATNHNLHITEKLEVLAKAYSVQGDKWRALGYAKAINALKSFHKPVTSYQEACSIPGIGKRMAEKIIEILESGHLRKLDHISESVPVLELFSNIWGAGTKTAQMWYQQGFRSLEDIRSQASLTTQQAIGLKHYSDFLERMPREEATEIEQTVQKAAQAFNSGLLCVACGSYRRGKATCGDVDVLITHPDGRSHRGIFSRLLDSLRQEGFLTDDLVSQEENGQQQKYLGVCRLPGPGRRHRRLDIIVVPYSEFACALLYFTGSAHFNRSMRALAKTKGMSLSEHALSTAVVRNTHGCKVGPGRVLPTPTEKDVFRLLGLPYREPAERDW

MCF7 cells = experiment: MTS assay of cell proliferation, MCF7; assay type: cell-based, human; details: for IC50: Homo sapiens; for −log(IC50) (95% CI): tested compound alone
Summary of the method: (§1)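 Cells grown in DMEM with 10% FBS at 37 °C and 5% CO2. Plated at 5 × 10^3 per well, grown 24 h, then exposed 24 or 72 h to test compound alone or in pairs: 10 μM bleomycin-type or 250 μM alkylating agent added to the lignan, or 10 μM lignan added to either. DMSO 0.2% final; vehicle controls. MTS/PMS for 4 h; A492; cell-free background. Triplicate; IC50 fit, 95% CI.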

UACC903 cells = experiment: MTS assay of cell proliferation, UACC903; assay type: cell-based, human; details: for IC50: Homo sapiens; for −log(IC50) (95% CI): tested compound alone
Summary of the method: as §1

For C=CCc1ccc(O)c(-c2ccc(O)c(CC=C)c2)c1 [HNL, 2-(4-hydroxy-3-prop-2-enyl-phenyl)-4-prop-2-enyl-phenol], the IC50 [1] was 800 nM, the Ki [1] was 8.3 µM and the α ([1]; eq 3, factor on Km/Ki, 95% confidence limits) was 0.51 (0.24, 0.78). For the same compound, the β ([1]; eq 3, residual catalysis with HNL bound, 95% confidence limits) was 0.07 (0.02, 0.12), the “inhibition mechanism versus dCTP” value ([1]; steady-state kinetic analysis) was “mixed-type noncompetitive” and the IC50 (MCF7 cells; MCF7, 24 h, read-out: −log(IC50) (95% CI), MCF7, 24 h, tested compound alone (converted)) was 20 µM. The IC50 (MCF7 cells; MCF7, 72 h, read-out: −log(IC50) (95% CI), MCF7, 72 h, tested compound alone (converted)) was 15.8 µM, the “−log(IC50) (95% CI)” value (MCF7 cells; MCF7, 24 h) was 4.8 (4.7, 4.8) and the “−log(IC50) (95% CI)” value (MCF7 cells; MCF7, 72 h) was 4.9 (4.8, 5.0). For the same compound, the IC50 (UACC903 cells; UACC-903, 24 h, read-out: −log(IC50) (95% CI), UACC903, 24 h, tested compound alone (converted)) was 25.1 µM, the IC50 (UACC903 cells; UACC-903, 72 h, read-out: −log(IC50) (95% CI), UACC903, 72 h, tested compound alone (converted)) was 15.8 µM and the “−log(IC50) (95% CI)” value (UACC903 cells; UACC903, 24 h) was 4.6 (4.47, 4.8). For the same compound, the “−log(IC50) (95% CI)” value (UACC903 cells; UACC903, 72 h) was 4.8 (4.65, 4.9).

From PMC5665024 (Chemical research in toxicology, 2017)
